The text below walks through data of ChEMBL document CHEMBL3227959, “2'-O-Acyl-6-thioinosine cyclic 3',5'-phosphates as prodrugs of thioinosinic acid” (J Med Chem, 1979).

By EC50 is commonly meant the concentration that produces a half-maximal response.

Active and inactive are the calls of the source. The rule behind the calls is not given here.

The test system of data set [1] is S49. Nature of the data set: Cytotoxicity against wild type mouse S49 cells assessed as growth inhibition after 72 hrs by trypan blue exclusion assay. Conditions: S49, 72 h. The class given is functional, cell-based. The essentials: (§1)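 S49 mouse T-lymphoma cells, pre-grown 24 h to keep growth exponential and asynchronous, were plated at 10^5 cells/mL in complete Dulbecco's modified Eagle medium. Agents were added in 30 mM NaHCO3. After 72 h at 37 °C, cells were counted by Coulter counter. Initial density was subtracted and growth expressed as a fraction of drug-free wells. EC50 was read from the percent-inhibition versus concentration plot, reported as mean ± SE. Trypan blue was used to check cytolysis.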

In data set [2] the test system is S49. The experiment in a line: Cytotoxicity against HGPRTase-deficient mouse S49 cells assessed as growth inhibition after 72 hrs by trypan blue exclusion assay. The class given is functional, cell-based. Conditions: S49, 72 h. The essentials:
as §1

Data set [3] relates to S49. Nature of the data set: Cytotoxicity against HGPRTase-deficient mouse S49 cells assessed as growth inhibition at 1000 uM after 72 hrs by trypan blue exclusion assay. The class given is functional, cell-based. The essentials: as §1
The subject of data set [4] is S49. Nature of the data set: Cytotoxicity against HGPRTase- and protein kinase-deficient mouse S49 cells assessed as growth inhibition at 1 mM. In kind it is functional, cell-based. The essentials: as §1
Data set [5] deals with S49. Nature of the data set: Cytotoxicity against wild type mouse S49 cells assessed as growth inhibition after 24 hrs by time-course study. The class given is functional, cell-based.
The subject of data set [6] is S49. The experiment in a line: Cytotoxicity against HGPRTase-deficient mouse S49 cells assessed as growth inhibition at 100 uM after 72 hrs by trypan blue exclusion assay. In kind it is functional, cell-based. The essentials:
as §1

Data set [7] deals with S49. Nature of the data set: Cytotoxicity against HGPRTase- and protein kinase-deficient mouse S49 cells assessed as growth inhibition. In kind it is functional, cell-based. The essentials: as §1
Data set [8] concerns S49. The experiment in a line: Cytotoxicity against HGPRTase-deficient mouse S49 cells assessed as growth inhibition at 500 uM after 20 to 49 hrs by time-course study. The class given is functional, cell-based. The essentials:
(§2)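 Growth of HGPRTase-deficient S49 cells was followed over time with 0.5 mM agent, compared with drug-free cultures. The cAMP comparator was given with 0.2 mM theophylline.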

The test system of data set [9] is S49. Nature of the data set: Cytotoxicity against HGPRTase-deficient mouse S49 cells assessed as growth inhibition at 500 uM after 20 to 49 hrs by time-course study in presence of theophylline. The class given is functional, cell-based. The essentials: as §2
The nature of data set [10]: Drug degradation in Eagle's medium containing 10 % heat-inactivated horse serum assessed as parent compound after 3 days by reverse-phase liquid chromatography. In kind it is physicochemical. Particulars: read-out: Stability. The essentials: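 Agent at 0.5 mM was incubated without cells for 3 days at 37 °C in Dulbecco's modified Eagle medium with 10% heat-inactivated horse serum. Aliquots were diluted 5:1 with methanol, filtered (0.45 μm), and analysed by reverse-phase C18 LC.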

For data set [11], the system named is S49. Nature of the data set: Cytotoxicity against HGPRTase-deficient mouse S49 cells assessed as growth inhibition in presence of theophylline.
The subject of data set [12] is S49. Nature of the data set: Cytotoxicity against HGPRTase-, protein kinase- and phosphodiesterase-deficient mouse S49 cells assessed as growth inhibition. In kind it is functional, cell-based. The essentials:
as §1

In data set [13] the test system is S49. Nature of the data set: Cytotoxicity against HGPRTase-deficient mouse S49 cells assessed as growth inhibition in presence of 4-(3-butoxy-4-methoxybenzyl)-2-imidazolone.
For data set [14], the system named is S49. The experiment in a line: Cytotoxicity against wild type mouse S49 cells assessed as growth inhibition at 200 uM after 72 hrs by trypan blue exclusion assay. In kind it is functional. Conditions: S49, 72 h, read-out: GI. The essentials:
as §1

Turning to `CC(C)C(=O)O[C@@H]1[C@@H]2OP(=O)(O)OC[C@H]2O[C@H]1n1cnc2c(=S)[nH]cnc21`, the EC50 was 23 µM in data set [1] and 479 µM in [2].

Take `CC(C)C(=O)O`: the “growth inhibition (GI)” value in [3] was “inactive”.

In the case of `CCCCCCCCCCCCCCCC(=O)O` [PALMITIC ACID], the EC50 in [2] was determined as 500 µM.

For the compound `CCCC(=O)O[C@@H]1[C@@H]2OP(=O)(O)OC[C@H]2O[C@H]1n1cnc2c(N)ncnc21`, the “growth inhibition (GI)” value in data set [4] is “inactive”.

Consider `Sc1ncnc2nc[nH]c12` [MERCAPTOPURINE ANHYDROUS], for which the “growth inhibition (GI)” value in data set [5] was “Active”. Besides, the values for the EC50 in [1] and in data set [2] were 8 µM and more than 1000 µM, respectively.

As for `CCCCCC(=O)O` [HEXANOATE], the EC50 in data set [2] is more than 1000 µM.

In the case of `CC(C)(C)C(=O)O[C@@H]1[C@@H]2OP(=O)(O)OC[C@H]2O[C@H]1n1cnc2c(=S)[nH]cnc21`, the EC50 stood at 33 µM in data set [1] and 237 µM in data set [2].

Consider `CCCCCCCCCCCC(=O)O`, for which, in data set [6], the “growth inhibition (GI)” value was “inactive”.

Take `CCCCCC(=O)O[C@@H]1[C@@H]2OP(=O)(O)OC[C@H]2O[C@H]1n1cnc2c(=S)[nH]cnc21`: the EC50 in data set [1] was 10 µM; in data set [2], 210 µM.

With `CCCC(=O)O[C@@H]1[C@@H]2OP(=O)(O)OC[C@H]2O[C@H]1n1cnc2c(=S)[nH]cnc21`, the concentration giving a half-maximal response (EC50) in data set [1] was 137 µM; in [2], 426 µM; in [7] it was 250 µM.

`CCCCCCCCCCCCCCCCCCCCCC(=O)O[C@@H]1[C@@H]2OP(=O)(O)OC[C@H]2O[C@H]1n1cnc2c(=S)[nH]cnc21`: the EC50 in data set [2] was 120 µM.

On to `CCCC(=O)Nc1ncnc2c1ncn2[C@@H]1O[C@@H]2COP(=O)(O)O[C@H]2[C@H]1OC(=O)CCC`, for which the “growth inhibition (GI)” value in [8] and in data set [9] was “Active” in each case.

For the compound `CCCCCCCCCCCCCCCC(=O)O[C@@H]1[C@@H]2OP(=O)(O)OC[C@H]2O[C@H]1n1cnc2c(=S)[nH]cnc21`, in [10], the remaining at 72 h turned out to be 20%. Further, the “growth inhibition (GI)” value in [11], in data set [12] and in [13] was “Active” each time. Also, the EC50 in data set [1] was determined as 6 µM; in data set [2], 65 µM.

For `O=P1(O)OC[C@H]2O[C@@H](n3cnc4c(=S)[nH]cnc43)[C@H](O)[C@@H]2O1`, the inhibition of growth at 200 µM in data set [14] turned out to be 40%. The EC50 in data set [1] is 200 µM; in [2] it was more than 1000 µM.

Take `CC(=O)O[C@@H]1[C@@H]2OP(=O)(O)OC[C@H]2O[C@H]1n1cnc2c(=S)[nH]cnc21`: the half-maximal effective concentration (EC50) amounted to 210 µM in [1] and 655 µM in [2].

As for `OC[C@H]1O[C@@H](n2cnc3c(S)ncnc32)[C@H](O)[C@@H]1O` [THIOINOSINE], the EC50 in [1] came to 0.25 µM; in data set [2], 400 µM.

For the compound `CCCCCCCCCCCC(=O)O[C@@H]1[C@@H]2OP(=O)(O)OC[C@H]2O[C@H]1n1cnc2c(=S)[nH]cnc21`, the EC50 is 10 µM in data set [1] and 109 µM in data set [2].
